From ChEMBL document CHEMBL3045693, “Metabolism of diethofencarb (isopropyl 3,4-diethoxyphenylcarbamate) in rats: identification of metabolites in urine” (J Agric Food Chem, 2004)

What was measured:
Conditions in all cases: in vivo, 24 h
[1] = Drug excretion in Rattus norvegicus CD Sprague-Dawley (rat) urine assessed as 1-hydroxypropan-2-yl 3-ethoxy-4-hydroxycarbanilate at 300 mg/5ml, po daily for 4 consecutive days measured within 1 day after final dose by NMR/MS analysis; type: ADME, organism-based
Method in brief: (§1)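 Male CD (Sprague-Dawley) rats, 11 weeks old (n=4), housed individually in glass metabolism cages separating urine and feces. [phenyl-14C]-labelled compound given by gastric probe in corn oil at 300 mg/5 mL/kg daily for 4 days. Urine from the day after the last dose: aqueous layer hydrolysed with sulfatase (with β-glucuronidase activity) in 0.2 M acetate pH 5.0, 37 °C, 19 h. Ethyl acetate extraction, then HPLC/TLC purification and NMR/ESI-MS identification.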

[2] = Drug excretion in Rattus norvegicus CD Sprague-Dawley (rat) urine assessed as N-(3-ethoxy-4-hydroxy-5-methylsulfinylphenyl) acetamide at 300 mg/5ml, po daily for 4 consecutive days measured within 1 day after final dose by NMR/MS analysis; type: ADME, organism-based; method in brief: as §1
[3] = Drug excretion in Rattus norvegicus CD Sprague-Dawley (rat) urine assessed as (4-acetamino-2-ethoxyphenoxy) acetic acid at 300 mg/5ml, po daily for 4 consecutive days measured within 1 day after final dose by NMR/MS analysis; type: ADME, organism-based; method in brief: as §1
[4] = Drug excretion in Rattus norvegicus CD Sprague-Dawley (rat) urine assessed as N-(3-ethoxy-4- hydroxyphenyl)acetamide at 300 mg/5ml, po daily for 4 consecutive days measured within 1 day after final dose by NMR/MS analysis; type: ADME, organism-based; method in brief: as §1
[5] = Drug excretion in Rattus norvegicus CD Sprague-Dawley (rat) urine assessed as 2-{2-ethoxy-4-[(isopropoxycarbonyl)amino]- phenoxy}acetic acid at 300 mg/5ml, po daily for 4 consecutive days measured within 1 day after final dose by NMR/MS analysis; type: ADME, organism-based; method in brief: as §1
[6] = Drug excretion in Rattus norvegicus CD Sprague-Dawley (rat) urine assessed as 2-acetamino-3-{4-ethoxy-3-hydroxy-2-[(isopropoxycarbonyl)amino]phenylthio}propionic acid at 300 mg/5ml, po daily for 4 consecutive days measured within 1 day after final dose by NMR/MS analysis; type: ADME, organism-based; method in brief: as §1
[7] = Drug excretion in Rattus norvegicus CD Sprague-Dawley (rat) urine assessed as 3-(3-ethoxy-4-hydroxyphenyl)-4-hydroxy-5-methyloxazolidin- 2-one at 300 mg/5ml, po daily for 4 consecutive days measured within 1 day after final dose by NMR/MS analysis; type: ADME, organism-based; method in brief: as §1
[8] = Drug excretion in Rattus norvegicus CD Sprague-Dawley (rat) urine assessed as N-(3-ethoxy-4-hydroxyphenyl)-2-hydroxyacetamide at 300 mg/5ml, po daily for 4 consecutive days measured within 1 day after final dose by NMR/MS analysis; type: ADME, organism-based; method in brief: as §1
[9] = Drug excretion in Rattus norvegicus CD Sprague-Dawley (rat) urine assessed as 2-acetamino- 3-[5-acetamino-3-ethoxy-2-hydroxyphenylthio]propionic acid at 300 mg/5ml, po daily for 4 consecutive days measured within 1 day after final dose by NMR/MS analysis; type: ADME, organism-based; method in brief: as §1
[10] = Drug excretion in Rattus norvegicus CDSprague-Dawley (rat) urine assessed as isopropyl 3-ethoxy-4- hydroxy-5-(methylthio) carbanilate at 300 mg/5ml, po daily for 4 consecutive days measured within 1 day after final dose by NMR/MS analysis; type: ADME, organism-based, CD Sprague-Dawley; method in brief: as §1
[11] = Drug excretion in Rattus norvegicus CD Sprague-Dawley (rat) urine assessed as 2-acetamino-3-{3-ethoxy-2-hydroxy-5-[(isopropoxycarbonyl) amino]phenylthio}propionic acid at 300 mg/5ml, po daily for 4 consecutive days measured within 1 day after final dose by NMR/MS analysis; type: ADME, organism-based; method in brief: as §1

Measured: Drug excretion

CCOc1ccc(NC(=O)OC(C)C)cc1OCC [DIETHENOFENCARB]
Active: all assays above
